Measured values reported in the RNAGym collection of RNA variant scans (doi:10.1126/science.aae0568).
This sample holds only a part of the variants without activity.

B1: tRNA (parent)
chain: GUUCCGUUGGCGUAAUGGUAACGCGUCUCCCUCCUAAGGAGAAGACUGCGGGUUCGAGUCCCGUACGGAACG

Variants of: B1
Assay: yeast fitness relative to wild type (ratio to wild type); higher = fitter; tRNA-Arg(CCU), competitive growth, 37 C, YPD
Method in brief: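 Gene amplicons from the start population and from each of six end populations were read by 100-nucleotide paired-end sequencing. Those end populations came from pooled Saccharomyces cerevisiae strains carrying tRNA-Arg(CCU) gene variants at the native locus, competed in YPD at 37°C for 24 hours. Fitness relative to wild type was worked out from changes in genotype frequencies. Genotypes needed ≥ 100 starting reads, and estimates < 0.5 were set to 0.5.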

Variant | yeast fitness
GUUCAGUUGGCGUAAUGGUAACGCGUCUCCCUCCUAAGGAGAAGACUCCGGGUUCGAGUCCCGUACCGAACG [C5A G48C G67C] | 0.591
GAUCCGUUGGCGUAAUGGUAACGGGUCUCCUUGCUAAGGAGCUGACUGCGGGUUCGAGUCCCGUACGGAACG [U2A C24G C31U C33G A42C A43U] | 0.651
GUUCCGUCGGCCUAAUGGUAACGCGUCUCCCUCCUAAGGAGAAGACUGCGGGUUCGAGUCCCGUACGGAACG [U8C G12C] | 0.853
GUUCCGUUGGCGUAAUGGUAACGCGUAUCCCUCCUAAGGAGAACACUGCGGGUUCGAGUCCCGUACGGAACG [C27A G44C] | 0.782
GUUCAGUUGGCGUAAUGGGAACGCGUCUCCCUCCUAAGGAGAAGACUGCGGGUUCGAGUCCCGUACGGAACG [C5A U19G] | 0.731
GUUCCGUUGGCGUAAUGCUAACGCGUCUCCCUCCUAAGGAGAAGACUGCGGGUUCGAGUCACGUACGGAACG [G18C C61A] | 0.627
GUUCCGUUGGAGUAAUGGUAAGGCGUCUCCCUCCUAAGGAGAAGACUGCGGGUUCGAGUCCCGUACGGAACG [C11A C22G] | 0.623
GUUCCGUUCGCGUAAUGGUAACGGGUCUCCCUCCUAAGGAGAAGACUGUGGGUUCGAGUCCCGUCCGGAACG [G9C C24G C49U A65C] | ≤ 0.5
GUUCCGUUGGCGUAAUGGUAACGCAUCUCCGUCCUAAGGAGAAGUCUGCGGGUUCGAGUCUCGUACGGAACG [G25A C31G A45U C61U] | 0.727
GUUCCGUUGGCGUAAUGGUAACGCGUCUCCCUCCUAAGGAGAAGAGUGCGGGUUUGAGUCCCGUACGGAACG [C46G C55U] | 0.769
GUUCCGUGGGCGUAAUGGUAACCCGUCUCCCUCCUAAGGAGAAGACUGCGGGUUCGAGUCCCGUACGGAACG [U8G G23C] | ≤ 0.5
GUUACGUUGGCGUAAUGGUAACGCGUCUCCCUCCUAAGGAGAAGACUGCGCGUUCGAGUCCCGUAUGGAACG [C4A G51C C66U] | ≤ 0.5
GUUCCGUGGGCGUAAUAGUCAGGCGUCUGCCUCGUAAGGAGAAGACUGCGGGUUCGAGUCCCGUACGGAGCG [U8G G17A A20C C22G C29G C34G A70G] | ≤ 0.5
GUUCCCUUGGAGUAAUGGUAAUGCGUCUCCCUCCUAAGGAGAAGACUGCGGGUUCGAGUCCCGUACGGAACG [G6C C11A C22U] | 0.573
GUUCUGUUGGCGUAAUGGCAUCGCGUCUCCCUCCUACGGAGAAGACUGCGGGUUCGAGUCACGUCCGGAACG [C5U U19C A21U A37C C61A A65C] | ≤ 0.5
GUUCCGUUGGCGUGAUGGUAACGCGUCUCCCUCCUAAGGAGAAGACUGCGGGUUCGAGUCCCGCACGGAACG [A14G U64C] | 0.924
GUUCCGUUGGCGUAAUGGUAACGCGUCUCCUUCCUAAGGAGAAGACUGCGGAUUCGAGUCCCGUACGCAACG [C31U G52A G68C] | ≤ 0.5
GUUCCGUUGGCAUAAUGGUAACGGGUCUCCCUCCUAAGGAGAAGACUGCGGGUUCGAGUCCCGUACGAAACG [G12A C24G G68A] | ≤ 0.5
GCUCGGUUGGCGUGAUGGUAACGCGUCUCCCUCCUAAGGAGAAGACUGCGGGUUCGAGUCCCGUACGGAACG [U2C C5G A14G] | 0.559

Variant | yeast fitness
GAUCCGUUGGCUUAAUGGUAACACGUCUCCCUCCUUAGGAGAAGACUGCGGGUUCGACUUCCGUACGGAACG [U2A G12U G23A A36U G58C C60U] | ≤ 0.5
GUUCCGUAGGCGUAAUAGUAACGCGUCUCCCUCCUAAGGAGAAGACUGCGGGUUCGAGUCCGGUACGGAACG [U8A G17A C62G] | ≤ 0.5
GUUCCGUUGGCGUAAUGGUAACGCGUCUGGCUCCUAAGGAGAAGACUGCGGGUUCGAGUCCCAUACGGAACG [C29G C30G G63A] | 0.607
GUUCCGUGGAGGUAAUGGGAACGCGUCUCCCUCCUAAGGGGAAGACUGCGGGUUUGAGUUCCGUACGGAACG [U8G G10A C11G U19G A40G C55U C60U] | 0.511
GUUCCGUUGGCGUAAUGGUAACGCGUAUCCCUCCUAUGGAGAAGACUGUGGGUUUGAGUGCCGUCCGGAACG [C27A A37U C49U C55U C60G A65C] | ≤ 0.5
GUUCCGUUGGCGUAAUGGUAACGCGACUCCCUCCUAAGGAGAAGAGUGCGGGUUCGAGUCCCGUACGGAACG [U26A C46G] | 0.973
GUUCCAUUGGCGUAAUGGUAACGUGUCUCCCUCCUAAGGAGAAGACUGCGGGUUCGAGUCCCGUACGGAACG [G6A C24U] | 0.733
GUUCCGUUGGCGUAAUGGUAACGCGUCUCCCUCCAAAGGAGAAGACUGCGGCUUCGAGUCCCGUACGGAACG [U35A G52C] | ≤ 0.5
GUUCCGUUGGGCUAAUGGUCACGGGUCUCCCUCCUAGGGAGAAGACUGCGGGUUCGAGUCCCGUACGACACG [C11G G12C A20C C24G A37G G68A A69C] | ≤ 0.5
GUUCAGUUGGCGUAAUGGUAACGCGUAUCCCUCCUAAGGAGAAGACUGCGGGUUCGAGUCCCGUACGGAACG [C5A C27A] | 0.936
GUUCCGUUGGCGUAAUGGUAAGGAGUCUCCCUCCUAAAGAGAACACUGCGGGUUCGAGACCCGUACGGAACG [C22G C24A G38A G44C U59A] | ≤ 0.5
GUUGCGUUGGCGUAAUGGUAAAGCGUCUCCCUCCUAAGGAGAAGACUGCGGGUUCGAGUCCCGUACGGAACG [C4G C22A] | 0.767
GUUCCGUUGGCGUAAUGGUAACGCGUCUCCCUCCUAAGGAGCAGACUGCGGGAUCGAGUCCCGUACGCAACG [A42C U53A G68C] | ≤ 0.5
GUUCCGUUGGCGUAAUGGUAACGCGUCUGCCUCCUAACGAGAAAACUGCGGGUUCGAGUCCCGUACGGAACG [C29G G38C G44A] | 0.668
GUUCCGUUGGGGUAAUGGUAACGCGUCUCCCUCCUAAGGAGAAGACUGCUGGUUCGAGUCCGGUACGGAACG [C11G G50U C62G] | ≤ 0.5
GUUCCGUUGGCAUCAUGGUAACGCGUCUCCCUCGUAAGGAGAAGACUGCGGGUUCGAGUCCCGUACGGAACG [G12A A14C C34G] | ≤ 0.5
GUUCCGUUGGCAAAAUGGUAACGCGUCUCCCUCCUAGGGGGAAGACUGCGGGUUCGAGACCCGUACGGAACG [G12A U13A A37G A40G U59A] | ≤ 0.5
GUUCCGUUGGCGUAAUGGUAACGCGUAUCCCUCCUAAGGAGAAGACUGCGGGUUCGAGUCCGGUUCGGAACG [C27A C62G A65U] | ≤ 0.5
GUUCCGUUGGCGUAAUGGUAACGCGUCUCCCUCCUAAGGAGAAGACUGCGGGUUCGAGUCCCGUGAGGAACG [A65G C66A] | 0.716
